High-throughput results from PubChem.
The list is not random: actives were taken first. Their share in the collection is about 9.8%.
Lmaj promast – Leishmania major promastigote growth inhibition, primary screen; Leishmania major promastigotes, resazurin fluorescence viability; inhibition, % at 10 µM; actives 9% (n = 200,000); AID 1063, 2008; in the data active = inhibition above about 50%;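 note: promastigotes grown with compound for 44 hours at 28 °C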
Rad51 HR inh – human RAD51 strand exchange inhibitors, primary screen, biochemical, fluorescence; DNA repair protein RAD51 homolog 1 (Homo sapiens), Q06609; hRad51 DNA strand exchange, fluorescence dequenching; inhibition, % at 10 µM; actives 0.085% (n = 200,000); AID 1385, 2008;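 active = inhibition above 40% at the single screening dose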;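 note: 0% = DMSO control wells and 100% = blanks with heterologous ssDNA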
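Test system: preformed human Rad51 ssDNA filaments. Compound dosing: single dose, 10 µM final compound. Incubation: filaments 15 min 37 °C, then compound 30 min. Technique: FRET fluorescence dequenching, excitation 485 nm, emission 520 nm. Read-out basis: percent inhibition from fluorescence, normalised to plate control and blank means. Benchmarks: plate controls and plate blanks.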
PMI act satM6P – human PMI activators, high substrate, primary screen, biochemical, fluorescence intensity, near-saturating mannose 6-phosphate | Mannose-6-phosphate isomerase (Homo sapiens), P34949 | coupled PMI enzyme assay, resazurin fluorescence, 20 min; active compounds read high; 1 = untreated enzyme, 0 = substrate-free blank | activation factor at 20 µM | actives 0.34% (n = 190,000);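 active = activation factor of 2 or more at 20 µM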
Target sequence (P34949 whole entry, looked up): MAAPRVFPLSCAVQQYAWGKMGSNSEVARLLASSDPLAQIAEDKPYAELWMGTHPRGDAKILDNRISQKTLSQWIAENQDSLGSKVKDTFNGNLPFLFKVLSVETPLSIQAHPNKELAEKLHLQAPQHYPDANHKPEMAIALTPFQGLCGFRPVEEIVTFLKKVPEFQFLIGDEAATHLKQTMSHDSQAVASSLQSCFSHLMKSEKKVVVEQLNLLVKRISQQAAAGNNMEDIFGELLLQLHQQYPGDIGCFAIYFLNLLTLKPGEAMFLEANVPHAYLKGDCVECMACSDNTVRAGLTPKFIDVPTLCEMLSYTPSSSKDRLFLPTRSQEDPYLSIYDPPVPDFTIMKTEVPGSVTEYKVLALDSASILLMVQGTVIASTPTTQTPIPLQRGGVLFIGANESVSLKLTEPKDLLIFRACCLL
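Test system: human phosphomannose isomerase with PGI, G6PDH, diaphorase coupling enzymes / Doses: 20 µM compound, 1% DMSO / Times: enzyme reaction with compound 20 min at room temperature / Measured by: Diaphorase-driven resazurin-to-resorufin fluorescence, excitation 544, emission 590 nm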
PMI act – activators of human PMI, primary screen, biochemical, fluorescence intensity, near-Km mannose 6-phosphate; Mannose-6-phosphate isomerase (Homo sapiens), P34949; actives 0.005% (n = 190,000); purified human PMI, coupled resazurin fluorescence, 20 min; active compounds read high; 1 = vehicle control, 0 substrate-free wells; activation factor at 20 µM; AID 1214, 2008;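 active = activation factor of 2 or more at 20 µM, relative to plate controls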
WT yeast gro inh – growth inhibition of WT strain, primary screen, mitochondrial fusion inhibitor project, WT and mutant strains, chemical genetic; mitochondrial fusion phenotypic screen; inhibition, % at 10 µM; actives 2.1% (n = 190,000); in the data active = inhibition above about 58%; tested in S. cerevisiae
Calpain2 inh – inhibitors of pig calpain II, primary screen, biochemical, fluorogenic peptide substrate, 1536-well; purified calpain II, 30 min; inhibition, % at 16 µM; actives 0.37% (n = 220,000);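 active = inhibition above about 50%, limit read from the data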
* marks the source's active call; other numbers are inactive results; x = no result given.

SMILES	Lmaj promast	Rad51 HR inh	PMI act satM6P	PMI act	WT yeast gro inh	Calpain2 inh
COc1ccc(N2CCN(c3cc(C)c4ccc(C)cc4n3)CC2)cc1	-4	2	0.8	0.9	24	11
O=C(NCc1ccc(Cl)cc1)c1ccccc1CCc1ccccc1	1	4	1	1	-4	6
CC(NC(=O)CCl)c1ccc(Cl)c(Cl)c1 (stereo not drawn)	63*	x	1	1	6	-14
CC1(C)OC(=O)N(c2ccccc2)C12C=Cc1cc(Br)ccc1O2 (stereo not drawn)	25	-5	0.8	0.8	5	2
COc1ccc(Cl)cc1NC(=O)CN(C)CC(=O)Nc1ccccc1N1CCOCC1	54*	6	1.1	1	17	20
Cc1cc(C)nc(SCc2ccc(C(=O)N/N=C/c3ccccn3)cc2)n1	91*	-4	1	1	13	-4
Cc1cccc2cc(CN(Cc3cccs3)C3(c4nnnn4C4CCCC4)CCCC3)c(=O)[nH]c12	73*	6	0.9	1	19	-26
Cc1ccc(C(C)NC(=O)/C(C#N)=C\c2c(C)[nH]c3ccccc23)cc1 (stereo not drawn)	0	4	0.9	0.9	88*	43
O=C(COC(=O)/C=C/c1ccc(S(=O)(=O)N2CCOCC2)cc1)NC1CCCCCCC1	5	x	0.9	0.8	11	6
CC(NC(=O)COC(=O)C1CSC2(C)CCC(=O)N12)C12CC3CC(CC(C3)C1)C2 (stereo not drawn)	2	-1	1	1.1	10	20
COc1ccc(OC)c(NC(=O)C(=S)NC2CCCCC2)c1	0	26	0.8	0.9	74*	15
Cc1sc2ncn(/N=C/c3ccco3)c(=O)c2c1C	x	-53	x	x	x	0
Cc1cc(-n2c(C)cc(C(=O)CN3C(=O)NC4(CCCCCC4)C3=O)c2C)no1	100*	1	0.9	0.9	-18	-13
CCn1c(SCC(=O)NC2CCS(=O)(=O)C2)nnc1-c1ccccc1 (stereo not drawn)	-2	5	1	1	11	30
Fc1cccc(CN2CCN3CCCC3C2C2CCCCC2)c1 (stereo not drawn)	89*	-12	1	1	22	1
Cc1ccc(NC(=O)C2(NC(=O)c3ccccn3)CCCCC2)cc1Br	58*	x	0.9	1	35	19
Clc1cccc(NCc2nnc(SCc3ccc(Cl)cc3Cl)o2)c1	-5	3	0.8	0.8	62*	18
Cc1cc(C(=O)Cn2nc(C(=O)O)c3ccccc3c2=O)c(C)n1CCc1ccc(Cl)cc1	30	9	1	0.9	22	-129
CCOC(=O)c1c(NC(=O)COC(=O)c2cc(OC)c(OC)cc2[N+](=O)[O-])sc(C)c1CC	7	-12	0.7	0.9	3	-26
CC1CCN(C(=O)/C=C/c2ccc(C(C)(C)C)cc2)CC1	30	x	0.9	0.9	62*	20
CN1CCN(S(=O)(=O)c2cccc(C(=O)Nc3sc4c(c3-c3nc5ccccc5[nH]3)CCCC4)c2)CC1	98*	x	1.2	1.1	5	-64
CC(=O)/C(=N/Nc1cccc(Cl)c1)N1CCOCC1	8	0	2*	1.6	x	9
COc1ccc(/C=C\c2nc(=O)c3ccccc3o2)cc1	84*	21	1	1.1	50	6
O=c1c2ccccc2nc2c3ccccc3cnn12	8	1	1	1	5	-177
CCOC(=O)CSC1=NN2CCS(=O)(=O)N=C2S1	-11	11	1	1	8	24
SMILES	Lmaj promast	Rad51 HR inh	PMI act satM6P	PMI act	WT yeast gro inh	Calpain2 inh
CC(=O)Nc1ccc(Oc2ccccc2)cc1	x	14	x	x	x	-13
COc1ccccc1-n1c(-c2ccccc2)c[nH]c1=S	4	-2	1.1	1.2	8	15
c1cncc(CNC2CCCc3ccccc32)c1 (stereo not drawn)	43	0	1.1	1.1	-8	-23
CC(=O)Nc1ccc(C(=O)Nc2nc(-c3cccnc3)cs2)cc1	14	3	1	0.6	-14	-22
CCC(C)NC(=O)c1ccccc1NC(=O)C1COc2ccccc2O1 (stereo not drawn)	9	5	1	0.9	-6	-1
O=C(NNC(=O)c1ccccc1C(=O)O)c1ccc(O)cc1	4	0	0.9	1	7	24
CCCCCCCCCC(=O)Nc1cccnc1	-9	-2	1	1	32	9
Oc1ccccc1C1Nc2cccc3cccc(c23)N1	-6	-4	0.6	0.9	-23	-272
O=C(NC1CC1)c1ccc(CN(c2ccccc2)S(=O)(=O)c2ccccc2)cc1	58*	-15	1	1	1	6
CCn1c(C)nc2cc(C(=O)N/N=C/c3ccc(OC)c(O)c3)ccc21	63*	-3	0.9	1	8	-8
CCOc1ccccc1NC(=O)CCCN1C(=S)NC(C)(C)CC1C (stereo not drawn)	52*	5	1	1	-9	-7
O=C(Oc1ccc2c(-c3ccccc3)cc(=O)oc2c1)C1CCCCC1	-3	-6	0.9	0.8	38	56*
Cn1c(=S)n(CCC(=O)O)c2ccccc21	-7	11	x	x	-4	-28
CN1CCN(C(=S)c2cn(Cc3ccc(Br)cc3)c3ccccc23)CC1	53*	1	1	0.9	79*	-55
O=C(O)/C=C/C(=O)NNC(=O)c1cccc(Br)c1	-9	11	1.1	0.9	-19	2
O=C(Nc1nc(-c2ccccn2)cs1)C1COc2ccccc2O1 (stereo not drawn)	77*	-9	0.9	1	64	20
COc1ccc(C(=O)NC(=S)NNC(=O)c2cnccn2)cc1OC	100*	8	0.9	0.4	8	-2
Cc1cc(C)cc(C(=O)OCC(=O)Nc2cccc(S(=O)(=O)NC3=NCCCCC3)c2)c1	52*	4	0.9	1	-13	6
COc1ccc(CCNC(=O)CSc2nncs2)cc1	59*	-2	1.1	1	-11	-8
